Reference: ChEMBL document CHEMBL1141098, “Molecular modeling of wild-type and D816V c-Kit inhibition based on ATP-competitive binding of ellipticine derivatives to tyrosine kinases” (J Med Chem, 2005)

How the values were obtained:
[1] = target: Fibroblast growth factor receptor 3 (Homo sapiens, UniProt P22607); experiment: Inhibitory activity against Fibroblast growth factor receptor 3
Outline: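 Commercially supplied FGFR3 enzyme. Value is the IC50 for inhibition of kinase activity.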

[2] = target: Mast/stem cell growth factor receptor Kit (Homo sapiens, UniProt P10721, D816V); experiment: Inhibitory concentration against c-Kit D816V type expressed in recombinant baculovirus
Chain of Mast/stem cell growth factor receptor Kit (Homo sapiens, UniProt P10721, D816V) (P10721 26-976 D816V limits assumed): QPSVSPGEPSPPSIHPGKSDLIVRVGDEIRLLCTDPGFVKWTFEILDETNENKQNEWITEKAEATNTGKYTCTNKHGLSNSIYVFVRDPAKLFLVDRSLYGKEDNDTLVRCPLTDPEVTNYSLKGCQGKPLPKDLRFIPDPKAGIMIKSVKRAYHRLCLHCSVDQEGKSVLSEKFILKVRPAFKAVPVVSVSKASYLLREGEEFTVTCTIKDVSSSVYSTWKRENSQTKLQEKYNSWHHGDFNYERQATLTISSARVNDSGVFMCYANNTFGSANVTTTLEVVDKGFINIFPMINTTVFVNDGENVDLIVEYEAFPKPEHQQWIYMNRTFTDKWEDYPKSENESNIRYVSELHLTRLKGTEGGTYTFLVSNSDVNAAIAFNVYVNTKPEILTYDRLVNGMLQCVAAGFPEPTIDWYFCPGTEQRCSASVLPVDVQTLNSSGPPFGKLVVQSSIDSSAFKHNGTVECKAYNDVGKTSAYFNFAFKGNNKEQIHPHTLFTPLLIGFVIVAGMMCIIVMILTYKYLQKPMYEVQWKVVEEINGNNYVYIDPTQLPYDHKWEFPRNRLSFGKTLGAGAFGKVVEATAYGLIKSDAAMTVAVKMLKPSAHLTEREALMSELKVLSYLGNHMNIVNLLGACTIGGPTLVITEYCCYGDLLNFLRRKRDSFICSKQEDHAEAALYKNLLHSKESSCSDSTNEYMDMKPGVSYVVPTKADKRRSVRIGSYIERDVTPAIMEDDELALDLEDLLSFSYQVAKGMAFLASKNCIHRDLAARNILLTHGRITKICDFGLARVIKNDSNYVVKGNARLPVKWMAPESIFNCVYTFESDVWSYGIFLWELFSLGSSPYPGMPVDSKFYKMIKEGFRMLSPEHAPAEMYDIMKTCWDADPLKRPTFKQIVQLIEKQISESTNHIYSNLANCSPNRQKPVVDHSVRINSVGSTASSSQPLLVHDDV
Outline: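 Recombinant c-Kit D816V expressed in baculovirus-infected High Five cells (MOI 10, harvested 90 h), purified by ion exchange then Ni affinity chromatography. ELISA on poly-Glu/Tyr (1:4)-coated wells; 10 nM final enzyme in 10 mM MgCl2, 1 mM MnCl2, 1 mM vanadate, 20 mM HEPES pH 7.3, BSA; 15 min at 25 °C, EDTA stop. Anti-phosphotyrosine-HRP detection, OPD, absorbance 492 nm; IC50 from inhibition.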

[3] = target: Mast/stem cell growth factor receptor Kit (Homo sapiens, UniProt P10721); experiment: Inhibitory concentration against c-Kit wild type expressed in recombinant baculovirus
Chain of Mast/stem cell growth factor receptor Kit (Homo sapiens, UniProt P10721) (P10721 whole entry): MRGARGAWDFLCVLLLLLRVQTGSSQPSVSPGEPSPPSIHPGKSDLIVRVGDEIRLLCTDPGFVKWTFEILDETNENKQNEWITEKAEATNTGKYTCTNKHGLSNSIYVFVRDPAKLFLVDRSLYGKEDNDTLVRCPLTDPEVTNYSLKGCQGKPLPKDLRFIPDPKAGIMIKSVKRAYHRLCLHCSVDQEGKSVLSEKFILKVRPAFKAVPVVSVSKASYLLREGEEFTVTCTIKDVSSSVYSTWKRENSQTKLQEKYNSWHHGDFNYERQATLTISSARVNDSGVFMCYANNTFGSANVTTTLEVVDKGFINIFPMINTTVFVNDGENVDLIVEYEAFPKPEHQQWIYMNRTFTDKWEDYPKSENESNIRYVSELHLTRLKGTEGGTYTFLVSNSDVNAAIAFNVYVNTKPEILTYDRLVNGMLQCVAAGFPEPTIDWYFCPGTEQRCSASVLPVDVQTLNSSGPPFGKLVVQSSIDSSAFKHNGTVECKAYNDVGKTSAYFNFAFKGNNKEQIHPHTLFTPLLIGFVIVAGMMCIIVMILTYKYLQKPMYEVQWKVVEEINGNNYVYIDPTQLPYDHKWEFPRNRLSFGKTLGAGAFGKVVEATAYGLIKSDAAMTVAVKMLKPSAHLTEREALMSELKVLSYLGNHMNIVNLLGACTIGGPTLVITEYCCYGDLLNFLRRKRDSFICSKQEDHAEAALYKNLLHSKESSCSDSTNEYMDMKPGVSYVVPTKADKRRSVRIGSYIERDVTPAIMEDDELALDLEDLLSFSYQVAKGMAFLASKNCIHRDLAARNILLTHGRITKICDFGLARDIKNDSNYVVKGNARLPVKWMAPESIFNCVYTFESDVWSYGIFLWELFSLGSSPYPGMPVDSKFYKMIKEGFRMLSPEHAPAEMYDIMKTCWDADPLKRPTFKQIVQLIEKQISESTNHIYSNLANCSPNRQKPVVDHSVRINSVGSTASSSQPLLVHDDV

Chain of Fibroblast growth factor receptor 3 (P22607 whole entry): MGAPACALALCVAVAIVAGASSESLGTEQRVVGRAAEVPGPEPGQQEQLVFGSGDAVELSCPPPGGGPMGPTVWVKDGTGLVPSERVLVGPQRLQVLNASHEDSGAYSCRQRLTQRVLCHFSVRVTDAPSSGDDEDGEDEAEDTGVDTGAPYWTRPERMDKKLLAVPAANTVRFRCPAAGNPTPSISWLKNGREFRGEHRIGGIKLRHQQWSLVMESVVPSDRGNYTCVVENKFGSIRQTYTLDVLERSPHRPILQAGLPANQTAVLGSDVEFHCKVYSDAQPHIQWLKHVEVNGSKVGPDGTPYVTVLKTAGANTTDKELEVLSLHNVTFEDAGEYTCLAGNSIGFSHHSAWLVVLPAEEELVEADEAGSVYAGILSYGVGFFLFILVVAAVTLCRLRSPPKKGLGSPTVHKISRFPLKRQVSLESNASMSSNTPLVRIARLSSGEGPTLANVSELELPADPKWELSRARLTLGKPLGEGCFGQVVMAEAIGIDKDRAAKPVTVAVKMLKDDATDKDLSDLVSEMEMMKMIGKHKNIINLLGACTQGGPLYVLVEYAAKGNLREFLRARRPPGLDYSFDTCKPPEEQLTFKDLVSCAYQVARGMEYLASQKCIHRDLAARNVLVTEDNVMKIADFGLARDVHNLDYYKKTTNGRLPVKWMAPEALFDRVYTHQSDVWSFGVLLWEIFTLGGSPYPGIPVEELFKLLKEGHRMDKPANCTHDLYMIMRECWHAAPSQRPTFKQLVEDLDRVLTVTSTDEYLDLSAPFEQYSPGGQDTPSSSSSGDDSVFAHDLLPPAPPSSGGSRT

| Compound | IC50 [1] [nM] | IC50 [2] [nM] | IC50 [3] [nM] |
| --- | --- | --- | --- |
| Cc1c2cc[n+](C)cc2c(C)c2c1[nH]c1ccc(O)cc12 | 500 | 400 | 400 |
| CCN(CC)CCCNc1nccc2c(C)c3c(c(C)c12)c1cc(O)ccc1n3C | 1400 | 3600 | 2500 |
| CCN(CC)CC[n+]1ccc2c(C)c3[nH]c4ccc(O)cc4c3c(C)c2c1 | – | 300 | 450 |
| CCN(CC)CCCNc1nccc2c(C)c3[nH]c4ncccc4c3cc12 | – | 1900 | 2300 |
| COc1ccc2[nH]c3c(C)c4ccncc4c(C)c3c2c1 | – | 600 | 800 |
| Cc1c2ccncc2c(C)c2c1[nH]c1ccc(O)cc12 | 400 | 400 | 400 |
| Cc1c2ccncc2c(C)c2c1[nH]c1ccc(Br)cc12 | – | > 10000 | > 10000 |
| CCN(CC)CCCNc1nccc2c(C)c3[nH]c4ccc(O)cc4c3c(C)c12 | – | 1200 | 1400 |
| CCN(CC)CCCNc1nccc2c(C)c3[nH]c4ccc(OC)cc4c3cc12 | – | 2000 | 2500 |
| Cc1c2ccncc2c(C)c2c1[nH]c1ccccc12 [ELLIPTECINE] | – | > 10000 | > 10000 |
